The text below walks through data of PubChem BioAssay AID504392 (Broad Institute, 2011).

Activity calls are given as the source filed them.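 The calls were made as follows: active = fitted curve rising past 10% caspase activation at or below the top valid dose; inactive = activity opposite to the expected rise, or the rest.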

The nature of the assay: caspase activation in wild-type MEFs, dose response, counter-screen for Bcl2-A1 inhibitor project, cell-based, wild-type MEF, caspase luminescence, dry powder, set 2 (AID 504392). To be noted: CaspaseGlo luminescence, 3 h; series mostly up to 35 µM. In outline: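 test system = wild-type mouse embryonic fibroblasts, not A1–BIM primed | buffer or medium = RPMI-1640, 10% FBS | times = 3 h compound at 37 °C, 1 h reagent at RT | signal = luminescence with CaspaseGlo caspase reagent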
`Cn1c(=O)c([N+](=O)[O-])c(-n2cnc3ccccc32)c2ccccc21`: the compound was called inactive.
`O=c1oc2ccccc2c(Sc2ccccc2)c1[N+](=O)[O-]`: the compound was classed as inactive.
Consider `Cc1ccc(Sc2c([N+](=O)[O-])cnc3ccccc23)cc1`, for which the call was inactive.
To `O=c1oc2ccccc2c(Cl)c1[N+](=O)[O-]` belongs “inactive”.
Take `Cc1ccc(Nc2c([N+](=O)[O-])c(=O)n(C)c3ccccc23)cc1`: the compound was classed as inactive.
In the case of `Cc1ccc(Nc2c([N+](=O)[O-])c(=O)oc3ccccc23)cc1`, the outcome was inactive.
Consider `CCOC(=O)N1CCN(c2c([N+](=O)[O-])c(=O)n(C)c3ccccc23)CC1`, for which the result was inactive.
Consider `O=c1oc2ccccc2c(Nc2cc(Cl)cc(Cl)c2)c1[N+](=O)[O-]`, for which the call was inactive.
Regarding `Cn1c(=O)c([N+](=O)[O-])c(Cl)c2ccccc21`, the compound was classed as inactive.
To `Cn1c(=O)c([N+](=O)[O-])c(Oc2ccccc2)c2ccccc21` belongs “inactive”; to `Cn1c(=O)c([N+](=O)[O-])c(Nc2ccc(Cl)cc2)c2ccccc21`, “inactive”; to `Cc1ccc(Sc2c([N+](=O)[O-])c(=O)oc3ccccc23)cc1`, “inactive”.
To `O=C(Oc1cccc(/C=N/Nc2nc(Nc3ccccc3)nc(N3CCOCC3)n2)c1)c1ccco1` belongs “inactive”; to `CCOCCCNc1c([N+](=O)[O-])c(=O)n(C)c2ccccc12`, “inactive”.
Take `O=c1oc2ccccc2c(N2CCCCC2)c1[N+](=O)[O-]`: the compound was called inactive.
For `O=[N+]([O-])c1cnc2ccccc2c1Sc1ccccc1` the value was “inactive”; for `CN1C(=O)C(C)(C)N(Cc2ccccc2)c2ccccc21`, “inactive”; for `Cc1ccc(Sc2cc(=O)n(C)c3ccccc23)cc1`, “inactive”.
Regarding `Cc1ccc(Sc2c([N+](=O)[O-])c(=O)n(C)c3ccccc23)cc1`, the compound was called inactive.
In the case of `CCSc1c([N+](=O)[O-])c(=O)oc2ccccc12`, the outcome was inactive.
